Experimental data published in ChEMBL document CHEMBL1144844, “Synthesis and characterization of 5,6,7,8-tetrahydroquinoline C5a receptor antagonists” (Bioorg Med Chem Lett, 2008).

How the values were obtained:
[1] = target: T1, C5a anaphylatoxin chemotactic receptor 1 (Homo sapiens, UniProt P21730); experiment: Antagonist activity at human C5a receptor in U937 cells assessed as inhibition of anaphylatoxin-induced intracellular calcium mobilization; type: functional, cell-based, U-937
T1 sequence (P21730 whole entry): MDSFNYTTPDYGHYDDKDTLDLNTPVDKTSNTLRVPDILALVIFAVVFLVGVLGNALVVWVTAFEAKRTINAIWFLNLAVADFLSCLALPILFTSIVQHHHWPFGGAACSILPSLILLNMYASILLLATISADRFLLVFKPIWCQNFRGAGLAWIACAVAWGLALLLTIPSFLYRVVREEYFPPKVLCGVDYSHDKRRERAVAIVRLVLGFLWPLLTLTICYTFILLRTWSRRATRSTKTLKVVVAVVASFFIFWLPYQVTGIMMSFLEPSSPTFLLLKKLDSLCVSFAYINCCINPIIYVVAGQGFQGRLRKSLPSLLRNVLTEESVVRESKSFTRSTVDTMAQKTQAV

[2] = target: T1, C5a anaphylatoxin chemotactic receptor 1; experiment: Displacement of [125I]C5a from human C5a receptor in U937 cells; type: cell-based, U-937
[3] = Clearance in rat at 2 mg/kg, iv; settings: in vivo
[4] = Oral bioavailability in rat at 10 mg/kg; type: ADME, organism-based; settings: in vivo
Procedure, shortened: (§1)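 Rat pharmacokinetics with single doses: oral at 10 mg/kg and intravenous at 2 mg/kg, n = 4. Cmax and half-life were taken from the oral arm, and bioavailability from comparison of the oral and intravenous exposures.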

[5] = Metabolic stability in human liver microsomes after 10 mins; type: ADME, Microsome; settings: read-out: Stability
[6] = Half life in rat at 10 mg/kg, po; type: ADME, organism-based; parameters: dose 10 mg/kg, route oral; settings: in vivo; procedure, shortened: as §1
[7] = Metabolic stability in human liver microsomes; type: ADME, Microsome
[8] = Cmax in rat at 10 mg/kg, po; type: ADME, organism-based; parameters: dose 10 mg/kg, route oral; settings: in vivo; procedure, shortened: as §1

| SMILES | IC50 [1] [nM] | further results |
| --- | --- | --- |
| CCc1cccc(CC)c1-c1cc(OC)c2c(n1)CCCC2N1CCc2ccccc2C1 (stereo unspecified) | 1100 | – |
| CCc1cccc(CC)c1-c1ccc2c(n1)CCCC2N(CC)c1cccc2ccccc12 (stereo unspecified) | > 10000 | – |
| CCc1cccc(CC)c1-c1cc(OC)c2c(n1)CCCC2N(CC)c1cccc2c1CCCC2 (stereo unspecified) | 220 | – |
| CCc1cccc(CC)c1-c1cc(OC)c2c(n1)CCCC2N1CCc2c(cccc2C(F)(F)F)C1 (stereo unspecified) | > 10000 | – |
| CCNC1CCCc2nc(-c3c(CC)cccc3CC)cc(OC)c21 (stereo unspecified) | > 10000 | – |
| CCc1cccc(CC)c1-c1cc(OC)c2c(n1)CCCC2N(C)c1cccc2ccccc12 (stereo unspecified) | 170 | – |
| CCN(c1cccc2ccccc12)C1CCCc2nc(-c3ccccc3)cc(OC)c21 (stereo unspecified) | > 10000 | – |
| CCN(c1cccc2ccccc12)C1CCCc2nc(-c3ccsc3)cc(OC)c21 (stereo unspecified) | > 10000 | – |
| CCN(c1cccc2ccccc12)C1CCCc2nc(-c3ccccc3C(C)C)cc(OC)c21 (stereo unspecified) | 1700 | – |
| CCc1ccccc1-c1cc(OC)c2c(n1)CCCC2N(CC)c1cccc2ccccc12 (stereo unspecified) | 650 | – |
| CCN(c1cccc2ccccc12)C1CCCc2nc(-c3ccc4c(c3)OCO4)cc(OC)c21 (stereo unspecified) | > 10000 | – |
| CCN(c1cccc2ccccc12)C1CCCc2nc(-c3cccnc3)cc(OC)c21 (stereo unspecified) | > 10000 | – |
| CCc1cccc(CC)c1-c1cc(OC)c2c(n1)CCCC2N(C)c1ccc2ccccc2c1 (stereo unspecified) | > 10000 | – |
| CCc1cccc(CC)c1-c1cc(OC)c2c(n1)CCCC2N(C)c1c(C)ccc2ccccc12 (stereo unspecified) | 1500 | – |
| CCN(c1cccc2ccccc12)C1CCCc2nc(-c3c(OC)cccc3OC)cc(OC)c21 (stereo unspecified) | 1800 | Ki [2]: 1200 nM |
| CCc1cccc(CC)c1-c1cc(OC)c2c(n1)CCCC2N(CCO)c1cccc2ccccc12 (stereo unspecified) | 190 | Ki [2]: 180 nM |
| CCN(c1cccc2ccccc12)C1CCCc2nc(-c3ccccc3-c3ccccc3)cc(OC)c21 (stereo unspecified) | > 10000 | – |

| SMILES | IC50 [1] [nM] | further results |
| --- | --- | --- |
| CCN(c1cccc2ccccc12)C1CCCc2nc(-c3c(C)cccc3C)cc(OC)c21 (stereo unspecified) | 130 | – |
| CCc1cccc(CC)c1-c1cc(CC)c2c(n1)CCCC2N(C)Cc1cccc2ccccc12 (stereo unspecified) | > 10000 | – |
| CCc1cccc(CC)c1-c1cc(CC)c2c(n1)CCCC2N(CC)Cc1ccccc1 (stereo unspecified) | > 10000 | – |
| CCc1cccc(CC)c1-c1cc(OC)c2c(n1)CCCC2N1CCc2cc(OC)c(OC)cc2C1 (stereo unspecified) | > 10000 | – |
| CCc1cccc(CC)c1-c1cc(OC)c2c(n1)CCCC2N(C)c1cccc2cc(OC)ccc12 (stereo unspecified) | 180 | – |
| CCc1cccc(CC)c1-c1cc(OC)c2c(n1)CCCC2N(C)c1cccc2c(OC)cccc12 (stereo unspecified) | > 10000 | – |
| CCc1cccc(CC)c1-c1cc(OC)c2c(n1)CCCC2N1CCc2ccc(C(F)(F)F)cc2C1 (stereo unspecified) | > 10000 | – |
| CCc1cccc(CC)c1-c1cc(OC)c2c(n1)CCCC2N1CCc2cccc(C(F)(F)F)c2C1 (stereo unspecified) | 270 | – |
| CCN(c1cccc2ccccc12)C1CCCc2nc(Cl)cc(OC)c21 (stereo unspecified) | > 10000 | – |
| CCc1cccc(CC)c1-c1cc(OC)c2c(n1)CCCC2Nc1cccc2ccccc12 (stereo unspecified) | > 10000 | – |
| CCc1cccc(CC)c1-c1cc(OC)c2c(n1)CCCC2N1CCc2ccc(OC)cc2C1 (stereo unspecified) | > 10000 | – |
| CCc1cccc(CC)c1-c1cc(Cl)c2c(n1)CCCC2N(CC)c1cccc2ccccc12 (stereo unspecified) | 2000 | – |
| CCc1cccc(CC)c1-c1cc(OC)c2c(n1)CCCC2N(CC)c1cccc2ccccc12 (stereo in doubt; 27) | – | clearance [3]: 31 mL/min/kg; bioavailability [4]: 59%; remaining at 10 min [5]: 88%; half-life [6]: 1.8 h; half-life [7]: 0.9 h; Cmax [8]: 1300 nM |
| CCc1cccc(CC)c1-c1cc(OC)c2c(n1)CCCC2N[C@H]1CCCc2ccccc21 (stereo in doubt; 38) | 820 | – |
| CCc1cccc(CC)c1-c1cc(OC)c2c(n1)CCCC2N[C@H]1CCCc2ccccc21 (stereo in doubt; 39) | 5500 | – |
| CCc1cccc(CC)c1-c1cc(OC)c2c(n1)CCCC2N[C@@H]1CCCc2ccccc21 (stereo in doubt; 40) | 1900 | – |
| CCc1cccc(CC)c1-c1cc(OC)c2c(n1)CCCC2N[C@@H]1CCCc2ccccc21 (stereo in doubt; 41) | 8100 | – |
